Results on nine compounds are retold here after publication PMC9283305 (Nitric oxide : biology and chemistry, 2022).

Read-outs that look alike come from different tables or passages of the source.

Test [1] addresses T1, H81W (Homo sapiens, UniProt Q8WWM9, H81W). Description: UV-Vis difference spectroscopy titration of ferric cytoglobin. The note with it: SD, n = 3. Type of test: binding.
In test [2] the target is T2, H81A (Homo sapiens, UniProt Q8WWM9, H81A). The test is described as above. In kind it is binding. The settings on record: SD, n = 3.
Test [3] addresses T3, K116E (Homo sapiens, UniProt Q8WWM9, K116E). Described as above. In kind it is binding. The note with it: SD, n = 3.
In test [4] the target is T4, Wild-type Cygb (Homo sapiens, UniProt Q8WWM9). The test is described as above. Type of test: binding. The settings on record: SD, n = 3.
Test [5] addresses T5, H81Q (Homo sapiens, UniProt Q8WWM9, H81Q). The description is as above. Type of test: binding. The settings on record: SD, n = 3.
Test [6] has as its target T6, H81L (Homo sapiens, UniProt Q8WWM9, H81L). The description is as above. The settings on record: SD, n = 3. In kind it is binding.
Test [7] addresses T1, H81W. Description: UV-Vis difference spectroscopy titration of ferric cytoglobin. The note with it: SD, n = 3. Type of test: binding. The procedure, abridged:
(§1)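 Sodium oleate stocks (50 mM in water, −20 °C) were diluted in buffer before use. Ferric globin (5–15 μM) in 100 mM sodium phosphate, pH 7.4, 25 °C was titrated with 200 μM–5 mM stocks to about 60–1500 μM oleate. The max–min difference-spectrum amplitude was plotted against oleate, and KD came from a 1:1 quadratic fit. At least triplicate, with ≥2 protein batches; mean ± SD.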
This is another data set of the same source.

In test [8] the target is T91D (Homo sapiens, UniProt Q8WWM9, T91D). Described as above. Type of test: binding. The note with it: SD, n = 3. The gist of the method: as §1
In test [9] the target is T5, H81Q. The test is described as above. In kind it is binding. The settings on record: SD, n = 3. The procedure, abridged:
as §1
This is another data set of the same source.

Test [10] concerns the target T2, H81A. The test is described as above. Type of test: binding. The note with it: SD, n = 3. The gist of the method: as §1
This is another data set of the same source.

The target in test [11] is T3, K116E. Described as above. In kind it is binding. The note with it: SD, n = 3. The procedure, abridged:
as §1
This is another data set of the same source.

In test [12] the target is R84E (Homo sapiens, UniProt Q8WWM9, R84E). Described as above. In kind it is binding. The settings on record: SD, n = 3. The procedure, abridged:
as §1

The target in test [13] is L108Q (Homo sapiens, UniProt Q8WWM9, L108Q). The test is described as above. The settings on record: SD, n = 3. In kind it is binding. The gist of the method:
as §1

Test [14] deals with T6, H81L. The test is described as above. Type of test: binding. The settings on record: SD, n = 3. The procedure, abridged: as §1
The source holds these as a separate data set.

The target of test [15] is V105Y (Homo sapiens, UniProt Q8WWM9, V105Y). Described as above. Type of test: binding. The note with it: SD, n = 3. The procedure, abridged: as §1
For test [16] the following is noted: cited from earlier work.
In test [17] the target is T2, H81A. Kind of test: UV-Vis difference spectroscopy titration of ferric cytoglobin. Type of test: binding. The settings on record: SD, n = 3. The gist of the method: (§2)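 Ferric globin (5–15 μM) was titrated with imidazole stocks (1–100 mM) to about 100–15000 μM final. Buffer was 100 mM sodium phosphate, pH 7.4, at 25 °C. UV-Vis difference spectra were taken, and the max–min absorbance difference was plotted against ligand. KD came from a 1:1 quadratic binding fit. At least triplicate, with ≥2 protein batches; mean ± SD.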
The source holds these as a separate data set.

The target of test [18] is T5, H81Q. The description is as above. Type of test: binding. The settings on record: SD, n = 3. The procedure, abridged: as §2
The source holds these as a separate data set.

Test [19] concerns the target T6, H81L. The test is described as above. In kind it is binding. The note with it: SD, n = 3. The procedure, abridged: as §2
This is another data set of the same source.

In test [20] the target is T4, Wild-type Cygb. Described as above. In kind it is binding. The note with it: SD, n = 3. The procedure, abridged:
as §2
The source holds these as a separate data set.

Test [21] has as its target T1, H81W. The test is described as above. The note with it: SD, n = 3. In kind it is binding. The procedure, abridged:
as §2
This is another data set of the same source.

Setting [22] is: 37°C, 100 mM sodium phosphate, pH 7.4.

T1 sequence (Q8WWM9 whole entry H81W): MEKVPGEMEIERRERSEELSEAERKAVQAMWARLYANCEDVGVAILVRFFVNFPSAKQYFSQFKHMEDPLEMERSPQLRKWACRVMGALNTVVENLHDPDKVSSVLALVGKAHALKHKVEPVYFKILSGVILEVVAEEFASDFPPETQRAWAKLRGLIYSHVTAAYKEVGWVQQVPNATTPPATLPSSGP
T2 sequence (Q8WWM9 whole entry H81A): as the sequence (Q8WWM9 whole entry H81W) above, with W81A counted along it
T6 sequence (Q8WWM9 whole entry H81L): as the sequence (Q8WWM9 whole entry H81W) above, with W81L counted along it
T5 sequence (Q8WWM9 whole entry H81Q): as the sequence (Q8WWM9 whole entry H81W) above, with W81Q counted along it
T4 sequence (Q8WWM9 whole entry): as the sequence (Q8WWM9 whole entry H81W) above, with W81H counted along it
T3 sequence (Q8WWM9 whole entry K116E): as the sequence (Q8WWM9 whole entry H81W) above, with W81H, K116E counted along it
T91D, sequence (Q8WWM9 whole entry T91D): as the sequence (Q8WWM9 whole entry H81W) above, with W81H, T91D counted along it
R84E, sequence (Q8WWM9 whole entry R84E): as the sequence (Q8WWM9 whole entry H81W) above, with W81H, R84E counted along it
L108Q, sequence (Q8WWM9 whole entry L108Q): as the sequence (Q8WWM9 whole entry H81W) above, with W81H, L108Q counted along it
V105Y, sequence (Q8WWM9 whole entry V105Y): as the sequence (Q8WWM9 whole entry H81W) above, with W81H, V105Y counted along it

A word on the Kd: it is a measure of binding affinity in units of concentration. Lower therefore signals tighter binding. `CCCCCCCC(=O)O` [Octanoic acid, octanoic acid, added as sodium octanoate]: the equilibrium dissociation constant (Kd) in [1] came to 140 ± 10 µM; in test [2], 1520 ± 890 µM; in test [3], 185000 ± 13000 µM; in test [4], 1590 ± 740 µM; in test [5], 250 ± 10 µM; in test [6], 950 ± 80 µM.

On to `CCCCCCCC/C=C\CCCCCCCC(=O)O` [Oleic acid, oleic acid (18:1 cis-9), added as sodium oleate], for which the Kd in [7] stood at 32 ± 10 µM; in test [8], 5.7 ± 1.4 µM; in test [9], 46 ± 8 µM; in test [10] it was 24 ± 2 µM; in test [11] it was 62 ± 23 µM; in [12], 170 ± 90 µM. Further, the Kd in test [13] came out at 14 ± 3 µM; in test [14], 36 ± 13 µM; in test [15] it was 4.8 ± 3.2 µM.

Turning to “Myoglobin F43H: myoglobin mutant with histidine instead of Phe43(CD1) [reference compound]”, the “Nitrite reductase reaction rate constant” value in test [16] (Mb values determined at 25°C) is 1.4 ± 0.1^c M^−1s^−1.

For “Myoglobin H64A: myoglobin distal histidine His64 to Ala mutant [reference compound]”, in test [16] (Mb values determined at 25°C), the “Nitrite reductase reaction rate constant” value is reported as 1.8 ± 0.3^b M^−1s^−1.

“Hemoglobin R-State: hemoglobin in the R-state [reference compound]”: in test [16] (setting [22]), the “Nitrite reductase reaction rate constant” value was 6.0^a M^−1s^−1.

For “Myoglobin F43H/H64A: myoglobin double mutant Phe43(CD1) to His and His64 to Ala [reference compound]”, the “Nitrite reductase reaction rate constant” value in test [16] (Mb values determined at 25°C) was 49.8 ± 1.5^c M^−1s^−1.

Turning to `c1c[nH]cn1` [Imidazole, imidazole], the equilibrium dissociation constant (Kd) was found to be 10.6 ± 6.2 µM in test [17]; 15.3 ± 11 µM in test [18]; 23.5 ± 4.4 µM in test [19]; 820 ± 150 µM in [20]; 7.3 ± 0.9 µM in [21].

As to “Myoglobin Wild-type: wild-type myoglobin [reference compound]”, the “Nitrite reductase reaction rate constant” value in test [16] (Mb values determined at 25°C) is 5.6 ± 0.6^b M^−1s^−1.

Consider “Hemoglobin T-State: hemoglobin in the T-state [reference compound]”, for which the “Nitrite reductase reaction rate constant” value in [16] (setting [22]) was 0.12^a M^−1s^−1.
